Data from ChEMBL document CHEMBL2086248, “Synthesis of some novel 1-(2-naphthyl)-2-(imidazol-1-yl)ethanone oxime ester derivatives and evaluation of their anticonvulsant activity” (Eur J Med Chem, 2012).
Active and inactive are the calls of the source.

Columns and labels:
[1] = system: Mus musculus; assay: Neurotoxicity in mouse assessed as motor impairment at 300 mg/kg, ip after 0.5 hrs by rotarod test; assay type: toxicity, organism-based; design: dose 300 mg/kg, route intraperitoneal; settings: in vivo
In short: (§1)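 Swiss albino mice (20-24 g) were dosed ip with a suspension in 30% aqueous PEG 400 and tested 0.5 h or 4 h later. They were placed on a knurled wooden rod 1 inch in diameter, rotating at 6 rpm. Toxicity meant failure to stay on the rod for at least 1 min in each of three trials. Scored as number toxic/number tested (4 mice at 0.5 h, 2 at 4 h).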

[2] = system: Mus musculus; assay: Anticonvulsant activity in mouse assessed as protection against subcutaneous pentylenetetrazole-induced seizures at 100 mg/kg, ip after 0.5 hrs; assay type: functional, organism-based; design: dose 100 mg/kg
In short: (§2)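 Swiss albino mice (20-24 g) were dosed ip with a suspension in 30% aqueous PEG 400 and challenged 0.5 h or 4 h later. Protection meant no threshold seizure (clonic spasms lasting at least 5 s). Scored as number protected/number tested, one mouse per dose and time.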

[3] = system: Mus musculus; assay: Anticonvulsant activity in mouse assessed as protection against maximal electroshock-induced seizures at 300 mg/kg, ip after 0.5 hrs; assay type: functional, organism-based; design: dose 300 mg/kg
In short: (§3)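 Swiss albino mice (20-24 g) received an ip suspension in 30% aqueous PEG 400 and were tested 0.5 h and 4 h after dosing. Shock was delivered through corneal electrodes from a constant current unit, with 0.9% saline dropped into the eyes first. Protection meant abolition of the hind limb tonic extension. Scored as number protected/number tested, one mouse per dose and time.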

[4] = system: Mus musculus; assay: Anticonvulsant activity in mouse assessed as protection against subcutaneous pentylenetetrazole-induced seizures at 300 mg/kg, ip after 4 hrs; assay type: functional, organism-based; design: dose 300 mg/kg; in short: as §2
[5] = system: Mus musculus; assay: Neurotoxicity in mouse assessed as motor impairment at 30 mg/kg, ip after 0.5 hrs by rotarod test; assay type: toxicity, organism-based; design: dose 30 mg/kg, route intraperitoneal; settings: in vivo; in short: as §1
[6] = system: Mus musculus; assay: Anticonvulsant activity in mouse assessed as protection against maximal electroshock-induced seizures at 30 mg/kg, ip after 0.5 hrs; assay type: functional, organism-based; design: dose 30 mg/kg; in short: as §3
[7] = system: Mus musculus; assay: Anticonvulsant activity in mouse assessed as protection against subcutaneous pentylenetetrazole-induced seizures at 100 mg/kg, ip after 4 hrs; assay type: functional, organism-based; design: dose 100 mg/kg; in short: as §2
[8] = system: Mus musculus; assay: Anticonvulsant activity in mouse assessed as protection against maximal electroshock-induced seizures at 300 mg/kg, ip after 4 hrs; assay type: functional, organism-based; design: dose 300 mg/kg; in short: as §3
[9] = system: Mus musculus; assay: Anticonvulsant activity in mouse assessed as protection against maximal electroshock-induced seizures at 30 mg/kg, ip after 4 hrs; assay type: functional, organism-based; design: dose 30 mg/kg; in short: as §3
[10] = system: Mus musculus; assay: Anticonvulsant activity in mouse assessed as protection against maximal electroshock-induced seizures at 100 mg/kg, ip after 4 hrs; assay type: functional, organism-based; design: dose 100 mg/kg; in short: as §3
[11] = system: Mus musculus; assay: Neurotoxicity in mouse assessed as motor impairment at 30 mg/kg, ip after 4 hrs by rotarod test; assay type: toxicity, organism-based; design: dose 30 mg/kg, route intraperitoneal; settings: in vivo; in short: as §1
[12] = system: Mus musculus; assay: Anticonvulsant activity in mouse assessed as protection against subcutaneous pentylenetetrazole-induced seizures at 30 mg/kg, ip after 0.5 hrs; assay type: functional, organism-based; design: dose 30 mg/kg; in short: as §2
[13] = system: Mus musculus; assay: Neurotoxicity in mouse assessed as motor impairment at 100 mg/kg, ip after 0.5 hrs by rotarod test; assay type: toxicity, organism-based; design: dose 100 mg/kg, route intraperitoneal; settings: in vivo; in short: as §1
[14] = system: Mus musculus; assay: Anticonvulsant activity in mouse assessed as protection against maximal electroshock-induced seizures at 100 mg/kg, ip after 0.5 hrs; assay type: functional, organism-based; design: dose 100 mg/kg; in short: as §3
[15] = system: Mus musculus; assay: Neurotoxicity in mouse assessed as motor impairment at 300 mg/kg, ip after 4 hrs by rotarod test; assay type: toxicity, organism-based; design: dose 300 mg/kg, route intraperitoneal; settings: in vivo; in short: as §1
[16] = system: Mus musculus; assay: Neurotoxicity in mouse assessed as motor impairment at 100 mg/kg, ip after 4 hrs by rotarod test; assay type: toxicity, organism-based; design: dose 100 mg/kg, route intraperitoneal; settings: in vivo; in short: as §1
[17] = system: Mus musculus; assay: Anticonvulsant activity in mouse assessed as protection against subcutaneous pentylenetetrazole-induced seizures at 30 mg/kg, ip after 4 hrs; assay type: functional, organism-based; design: dose 30 mg/kg; in short: as §2
[18] = system: Mus musculus; assay: Anticonvulsant activity in mouse assessed as protection against subcutaneous pentylenetetrazole-induced seizures at 300 mg/kg, ip after 0.5 hrs; assay type: functional, organism-based; design: dose 300 mg/kg; in short: as §2

SMILES	Activity [1]	Activity [2]	Activity [3]	Activity [4]	Activity [5]	Activity [6]	Activity [7]	Activity [8]	Activity [9]	Activity [10]	Activity [11]	Activity [12]	Activity [13]	Activity [14]	Activity [15]	Activity [16]	Activity [17]	Activity [18]
Cl.O=C(/C=C/c1ccccc1)O/N=C(\Cn1ccnc1)c1ccc2ccccc2c1	Non-toxic	inactive	Active	inactive	Non-toxic	Active	inactive	inactive	inactive	inactive	Non-toxic	inactive	Non-toxic	Active	Non-toxic	Non-toxic	inactive	inactive
COc1ccc(C(=O)O/N=C(\Cn2ccnc2)c2ccc3ccccc3c2)cc1	Non-toxic	inactive	inactive	inactive	Non-toxic	inactive	inactive	inactive	inactive	inactive	Non-toxic	inactive	Non-toxic	inactive	Non-toxic	Non-toxic	inactive	Active
O=C1NC(=O)C(c2ccccc2)(c2ccccc2)N1 [PHENYTOIN]	Toxic	inactive	Active	inactive	Non-toxic	Active	inactive	Active	Active	Active	Non-toxic	inactive	Non-toxic	Active	Toxic	Toxic	inactive	inactive
Cc1cccc(C(=O)O/N=C(\Cn2ccnc2)c2ccc3ccccc3c2)c1	Non-toxic	inactive	inactive	Active	Non-toxic	inactive	inactive	inactive	inactive	inactive	Non-toxic	inactive	Non-toxic	inactive	Non-toxic	Non-toxic	inactive	Active
O=C(O/N=C(\Cn1ccnc1)c1ccc2ccccc2c1)c1ccccc1Cl	Non-toxic	inactive	Active	inactive	Non-toxic	inactive	inactive	inactive	inactive	inactive	Non-toxic	inactive	Non-toxic	Active	Non-toxic	Non-toxic	inactive	inactive
CCCCC(=O)O/N=C(\Cn1ccnc1)c1ccc2ccccc2c1.Cl	Non-toxic	inactive	Active	inactive	Non-toxic	Active	inactive	inactive	inactive	inactive	Non-toxic	inactive	Non-toxic	Active	Non-toxic	Non-toxic	inactive	inactive
CCCC(CCC)C(=O)ON=C(Cn1ccnc1)c1ccc2ccccc2c1.Cl (mixture of isomers)	Non-toxic	inactive	Active	Active	Non-toxic	Active	inactive	Active	inactive	inactive	Non-toxic	inactive	Non-toxic	Active	Non-toxic	Non-toxic	inactive	Active
Cl.O=C(O/N=C(\Cn1ccnc1)c1ccc2ccccc2c1)c1ccc(-c2ccccc2)cc1	Non-toxic	inactive	inactive	inactive	Non-toxic	inactive	inactive	Active	inactive	inactive	Non-toxic	inactive	Non-toxic	inactive	Non-toxic	Non-toxic	inactive	inactive
CCCC(=O)O/N=C(\Cn1ccnc1)c1ccc2ccccc2c1.Cl	Toxic	inactive	Active	Active	Non-toxic	Active	inactive	Active	inactive	inactive	Non-toxic	inactive	Non-toxic	Active	Non-toxic	Non-toxic	inactive	inactive
O=C(O/N=C(\Cn1ccnc1)c1ccc2ccccc2c1)c1ccc(Cl)cc1	Non-toxic	inactive	inactive	Active	Non-toxic	inactive	Active	inactive	inactive	inactive	Non-toxic	inactive	Non-toxic	inactive	Non-toxic	Non-toxic	Active	inactive
CCCC(CCC)C(=O)[O-].[Na+] [VALPROATE SODIUM]	Non-toxic	inactive	Active	inactive	Non-toxic	inactive	inactive	inactive	inactive	inactive	Non-toxic	inactive	Non-toxic	inactive	Non-toxic	Non-toxic	inactive	Active
C/C=C(\C)C(=O)O/N=C(\Cn1ccnc1)c1ccc2ccccc2c1.Cl	Non-toxic	inactive	inactive	Active	Non-toxic	inactive	inactive	inactive	inactive	inactive	Non-toxic	inactive	Non-toxic	inactive	Non-toxic	Non-toxic	inactive	inactive
